Measurements reported in ChEMBL document CHEMBL5661971 (Cancer Res, 2006).
The source made the active and inactive calls. No cut-off for these calls is given here.

Tests used:
WM35 = experiment: Inhibition of MEK in human WM35 cells assessed as decreased ERK phosphorylation at 2 micromol/L incubated for 60 mins by Western blotting analysis; assay type: cell-based; conditions: dose 2.0 µmol/L
[1] = Inhibition of MEK in human HCT-116 cells expressing K-Ras2 G13D mutant assessed as inhibition of ERK phosphorylation incubated for 60 mins by Western blotting analysis; assay type: cell-based; conditions: HCT-116, 1 h
Method in brief: (§1)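 Cells exposed for 60 min, then Western blot for phospho-ERK1/2 and total ERK1/2 with infrared imaging. […] DMSO control.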

HCT-116 = experiment: Antiproliferative activity against human HCT-116 cells expressing K-Ras G13D mutant assessed as decrease in cell growth incubated for 72 hrs by CellTiter-Glo based luminescence assay; assay type: functional; conditions: HCT-116, 72 h
Method in brief: (§2)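 Cells treated over 1 nmol/L to 20 μmol/L in 0.1% DMSO for 72 h at 37°C, 5% CO₂. Viable cells read by CellTiter-Glo luminescence. EC50 derived from proliferation data.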

[2] = Inhibition of MEK in human SK-MEL-2 cells expressing N-Ras2 Q61R mutant assessed as inhibition of ERK phosphorylation incubated for 60 mins by Western blotting analysis; assay type: cell-based; conditions: SK-MEL-2, 1 h; method in brief: as §1
[3] = Antiproliferative activity against human A375P cells expressing B-Raf V600E mutant assessed as decrease in cell growth incubated for 72 hrs by CellTiter-Glo based luminescence assay; assay type: functional; method in brief: as §2
Malme-3M = experiment: Antiproliferative activity against human Malme-3M cells expressing B-Raf V600E mutant assessed as decrease in cell growth incubated for 72 hrs by CellTiter-Glo based luminescence assay; assay type: functional; method in brief: as §2
SK-MEL-28 = experiment: Antiproliferative activity against human SK-MEL-28 cells expressing B-Raf V600E mutant assessed as decrease in cell growth incubated for 72 hrs by CellTiter-Glo based luminescence assay; assay type: functional; conditions: SK-MEL-28, 72 h; method in brief: as §2
[4] = Inhibition of MEK in human Malme-3M cells expressing B-Raf V600E mutant assessed as inhibition of ERK phosphorylation incubated for 60 mins by Western blotting analysis; assay type: cell-based; conditions: 1 h; method in brief: as §1
[5] = Inhibition of MEK in human HT-29 cells expressing B-Raf V600E mutant assessed as inhibition of ERK phosphorylation incubated for 60 mins by Western blotting analysis; assay type: cell-based; conditions: HT-29, 1 h; method in brief: as §1
[6] = Inhibition of MEK in human PrEC cells assessed as inhibition of ERK phosphorylation incubated for 60 mins by Western blotting analysis; assay type: cell-based; conditions: 1 h; method in brief: as §1
WM-NCI = experiment: Inhibition of MEK in human WM-NCI cells assessed as decreased ERK phosphorylation at 2 micromol/L incubated for 60 mins by Western blotting analysis; assay type: cell-based; conditions: dose 2.0 µmol/L
[7] = Inhibition of MEK in human HMEC cells assessed as inhibition of ERK phosphorylation incubated for 60 mins by Western blotting analysis; assay type: cell-based; conditions: 1 h; method in brief: as §1
[8] = Inhibition of MEK in human COLO 205 cells expressing B-Raf V600E mutant assessed as inhibition of ERK phosphorylation incubated for 60 mins by Western blotting analysis; assay type: cell-based; conditions: COLO 205, 1 h; method in brief: as §1
[9] = Cytotoxicity against human HFF cells assessed as decrease in cell growth incubated for 72 hrs by CellTiter-Glo based luminescence assay; assay type: toxicity; method in brief: as §2
HT-29 = experiment: Antiproliferative activity against human HT-29 cells expressing B-Raf V600E mutant assessed as decrease in cell growth incubated for 72 hrs by CellTiter-Glo based luminescence assay; assay type: functional; conditions: HT-29, 72 h; method in brief: as §2
COLO 205 = experiment: Antiproliferative activity against human COLO 205 cells expressing B-Raf V600E mutant assessed as decrease in cell growth incubated for 72 hrs by CellTiter-Glo based luminescence assay; assay type: functional; conditions: COLO 205, 72 h; method in brief: as §2
[10] = Cytotoxicity against human HMEC cells assessed as decrease in cell growth incubated for 72 hrs by CellTiter-Glo based luminescence assay; assay type: toxicity; method in brief: as §2
[11] = Inhibition of MEK in human A375P cells expressing B-Raf V600E mutant assessed as inhibition of ERK phosphorylation incubated for 60 mins by Western blotting analysis; assay type: cell-based; conditions: 1 h; method in brief: as §1
HT-1080 = experiment: Antiproliferative activity against human HT-1080 cells expressing N-Ras Q61K mutant assessed as decrease in cell growth incubated for 72 hrs by CellTiter-Glo based luminescence assay; assay type: functional; conditions: HT-1080, 72 h; method in brief: as §2
[12] = Inhibition of MEK in human HT-1080 cells expressing N-Ras2 Q61K mutant assessed as inhibition of ERK phosphorylation incubated for 60 mins by Western blotting analysis; assay type: cell-based; conditions: HT-1080, 1 h; method in brief: as §1
SK-MEL-2 = experiment: Antiproliferative activity against human SK-MEL-2 cells expressing N-Ras Q61R mutant assessed as decrease in cell growth incubated for 72 hrs by CellTiter-Glo based luminescence assay; assay type: functional; conditions: SK-MEL-2, 72 h; method in brief: as §2
[13] = Cytotoxicity against human PrEC cells assessed as decrease in cell growth incubated for 72 hrs by CellTiter-Glo based luminescence assay; assay type: toxicity; method in brief: as §2
[14] = Inhibition of MEK in human SK-MEL-28 cells expressing B-Raf V600E mutant assessed as inhibition of ERK phosphorylation incubated for 60 mins by Western blotting analysis; assay type: cell-based; conditions: SK-MEL-28, 1 h; method in brief: as §1
[15] = Inhibition of MEK in human HFF cells assessed as inhibition of ERK phosphorylation incubated for 60 mins by Western blotting analysis; assay type: cell-based; conditions: 1 h; method in brief: as §1
WM-3434 = experiment: Inhibition of MEK in human WM-3434 cells assessed as decreased ERK phosphorylation at 2 micromol/L incubated for 60 mins by Western blotting analysis; assay type: cell-based; conditions: dose 2.0 µmol/L
Melanocyte [16] = experiment: Inhibition of MEK in normal human Melanocyte cells assessed as decreased ERK phosphorylation at 2 micromol/L incubated for 60 mins by Western blotting analysis; assay type: cell-based; conditions: dose 2.0 µmol/L
Melanocyte [17] = experiment: Induction of cell cycle arrest in normal human Melanocyte cells assessed as accumulation of cells at G1 phase at 10 uM incubated for 24 hrs by flow cytometry analysis; assay type: toxicity, cell-based
Method in brief: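 Normal human melanocytes exposed to 1 and 10 μmol/L for 24 h. Cell cycle distribution measured by flow cytometry on a FACScan.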

[18] = In vivo inhibition of ERK phosphorylation in human A375P cells xenografted in nude mouse at 50 mg/kg administered daily for 21 days and then observed an additional 14 days following cessation of treatment relative to control; assay type: functional; conditions: 504 h, time 21 day
A375P = experiment: Anti-tumor activity against human A375P cells xenografted in nude mouse assessed as decreased tumorigenesis at 50 mg/kg administered daily for 21 days and then observed an additional 14 days following cessation of treatment and measured after 55 days; assay type: functional, organism-based; conditions: time 21.0 day
Method in brief: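 Female nude mice, 8–12 weeks old, injected s.c. with 5×10^6 A375P cells in Matrigel. Treatment began 3 weeks later at tumor volume 150–250 mm³, groups of eight randomized. Daily i.p. dosing for 21 days in 2% N,N-dimethylacetamide/2% Cremophor EL/96% acidified water (pH ~4–5), vehicle controls. Caliper tumor volume twice weekly for 55 days; mean ±SE.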

[19] = Toxicity in nude mouse xenografted with human A375P cells assessed as body weight change at 50 mg/kg administered daily for 21 days and then observed an additional 14 days following cessation of treatment; assay type: organism-based; conditions: in vivo, 504 h, time 21 day
[20] = biological target: RAF proto-oncogene serine/threonine-protein kinase (Homo sapiens, UniProt P04049); experiment: Inhibition of c-Raf (unknown origin) assessed as apparent inhibition constant; conditions: read-out: Ki(app)
Sequence of RAF proto-oncogene serine/threonine-protein kinase (P04049 whole entry): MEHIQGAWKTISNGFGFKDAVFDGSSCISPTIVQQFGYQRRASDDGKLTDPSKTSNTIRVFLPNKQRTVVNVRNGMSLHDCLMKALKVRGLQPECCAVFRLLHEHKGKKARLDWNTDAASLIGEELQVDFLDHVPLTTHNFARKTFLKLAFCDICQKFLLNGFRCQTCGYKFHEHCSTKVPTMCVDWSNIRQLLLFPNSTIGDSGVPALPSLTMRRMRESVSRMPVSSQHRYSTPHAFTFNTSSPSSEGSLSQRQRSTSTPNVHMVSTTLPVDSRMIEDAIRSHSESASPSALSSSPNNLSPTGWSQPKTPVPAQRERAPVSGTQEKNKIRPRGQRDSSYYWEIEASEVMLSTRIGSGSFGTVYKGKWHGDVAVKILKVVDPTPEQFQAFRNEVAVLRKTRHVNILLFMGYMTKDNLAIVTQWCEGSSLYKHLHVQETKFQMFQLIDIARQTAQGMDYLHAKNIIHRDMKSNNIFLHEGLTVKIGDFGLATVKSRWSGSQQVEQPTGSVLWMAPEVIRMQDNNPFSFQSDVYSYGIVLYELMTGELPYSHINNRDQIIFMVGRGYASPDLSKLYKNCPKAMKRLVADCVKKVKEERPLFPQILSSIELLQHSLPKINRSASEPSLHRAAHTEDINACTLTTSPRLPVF

[21] = Inhibition of BRAF V599E mutant (unknown origin) assessed as apparent inhibition constant incubated for 25 mins in presence of gamma-[33P]ATP; set-up: species or system Homo sapiens; conditions: read-out: Ki(app)

SMILES: O=C(NOCC1CC1)c1ccc(F)c(F)c1Nc1ccc(I)cc1Cl [CI-1040]
- inhibition (WM35): Active
- EC50 [1]: 61 nM
- EC50 (HCT-116): 2.2 µM
- EC50 [2]: 290 nM
- EC50 [3]: 240 nM
- EC50 (Malme-3M): 440 nM
- EC50 (SK-MEL-28): 220 nM
- EC50 [4]: 520 nM
- EC50 [5]: 88 nM
- EC50 [6]: 39 nM
- inhibition (WM-NCI): Active
- EC50 [7]: 11 nM
- EC50 [8]: 47 nM
- EC50 at 72 h [9]: 4.9 µM
- EC50 (HT-29): 360 nM
- EC50 (COLO 205): 230 nM
- EC50 at 72 h [10]: 0.58 µM
- EC50 [11]: 210 nM
- EC50 (HT-1080): 1.6 µM
- EC50 [12]: 66 nM
- EC50 (SK-MEL-2): 360 nM
- EC50 at 72 h [13]: 490 nM
- EC50 [14]: 86 nM
- EC50 [15]: 4.8 µM
- inhibition (WM-3434): Active
- inhibition (Melanocyte [16]): Active

SMILES: CN(C)CCOc1ccc(-c2nc(-c3ccncc3)c(-c3ccc4c(c3)CC/C4=N\O)[nH]2)cc1 [SB590885]
- EC50 (HCT-116): 4.6 µM
- EC50 [3]: 370 nM
- EC50 (Malme-3M): 150 nM
- Activity (Melanocyte [17]): Toxic
- EC50 (SK-MEL-28): 120 nM
- inhibition in vivo at 50 mg/kg [18]: ~50%
- EC50 at 72 h [9]: > 12 µM
- EC50 (HT-29): 870 nM
- Activity (A375P): Active
- EC50 (COLO 205): 100 nM
- EC50 at 72 h [10]: 9.2 µM
- EC50 (HT-1080): 13 µM
- EC50 (SK-MEL-2): 550 nM
- EC50 at 72 h [13]: > 13000 nM
- Activity [19]: Toxic
- Ki [20]: 1.72 nM

SMILES: CNC(=O)c1cc(Oc2ccc(NC(=O)Nc3ccc(Cl)c(C(F)(F)F)c3)cc2)ccn1 [SORAFENIB]
- Ki [21]: 38 nM
